The source made the active and inactive calls. No cut-off for these calls is given here.
Columns and labels:
[1] = biological target: T1, Dihydroorotate dehydrogenase (Plasmodium falciparum, UniProt Q54A96); experiment: Inhibition of Plasmodium falciparum DHODH after 20 mins by 2,6-dichloroindophenol-reduction based assay
T1 sequence (Q54A96 whole entry): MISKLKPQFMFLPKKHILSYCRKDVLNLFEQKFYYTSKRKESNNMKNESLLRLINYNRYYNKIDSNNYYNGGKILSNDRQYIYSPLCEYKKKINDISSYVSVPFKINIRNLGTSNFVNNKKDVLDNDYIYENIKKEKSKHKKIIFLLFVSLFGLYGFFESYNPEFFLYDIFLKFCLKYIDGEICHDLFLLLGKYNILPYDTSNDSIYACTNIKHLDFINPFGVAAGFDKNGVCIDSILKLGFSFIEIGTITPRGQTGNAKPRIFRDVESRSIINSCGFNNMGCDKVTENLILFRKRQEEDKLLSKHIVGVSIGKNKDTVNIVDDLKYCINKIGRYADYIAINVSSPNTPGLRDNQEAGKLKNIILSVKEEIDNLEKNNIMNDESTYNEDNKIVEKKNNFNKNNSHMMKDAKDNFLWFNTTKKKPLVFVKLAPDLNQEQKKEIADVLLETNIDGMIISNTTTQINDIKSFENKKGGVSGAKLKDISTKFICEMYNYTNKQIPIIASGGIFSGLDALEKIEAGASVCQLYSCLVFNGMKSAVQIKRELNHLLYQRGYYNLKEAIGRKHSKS

Plasmodium falciparum [2] = experiment: Antiplasmodial activity against Plasmodium falciparum 3D7 infected in […] after 72 hrs by SYBR green assay; format: functional, organism-based; conditions: 3D7, 72 h
Plasmodium falciparum [3] = experiment: Antiplasmodial activity against Plasmodium falciparum Dd2 infected in […] after 72 hrs by SYBR green assay; format: functional, organism-based; conditions: Dd2, 72 h
Plasmodium berghei = experiment: Inhibition of Plasmodium berghei DHODH after 20 mins by 2,6-dichloroindophenol-reduction based assay
Plasmodium vivax = experiment: Inhibition of Plasmodium vivax DHODH after 20 mins by 2,6-dichloroindophenol-reduction based assay
[4] = Clearance in human liver microsomes by LC-MS/MS analysis; format: ADME, Microsome
Summary of the method: (§1)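 Liver microsome incubation. Predicted clearance is derived from a well-stirred model corrected for microsomal and protein binding.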

[5] = Clearance in mouse liver microsomes by LC-MS/MS analysis; format: ADME, Microsome; summary of the method: as §1
[6] = biological target: Dihydroorotate dehydrogenase (quinone), mitochondrial (Homo sapiens, UniProt Q02127); experiment: Inhibition of human DHODH after 20 mins by 2,6-dichloroindophenol-reduction based assay
Sequence of Dihydroorotate dehydrogenase (quinone), mitochondrial (Q02127 whole entry): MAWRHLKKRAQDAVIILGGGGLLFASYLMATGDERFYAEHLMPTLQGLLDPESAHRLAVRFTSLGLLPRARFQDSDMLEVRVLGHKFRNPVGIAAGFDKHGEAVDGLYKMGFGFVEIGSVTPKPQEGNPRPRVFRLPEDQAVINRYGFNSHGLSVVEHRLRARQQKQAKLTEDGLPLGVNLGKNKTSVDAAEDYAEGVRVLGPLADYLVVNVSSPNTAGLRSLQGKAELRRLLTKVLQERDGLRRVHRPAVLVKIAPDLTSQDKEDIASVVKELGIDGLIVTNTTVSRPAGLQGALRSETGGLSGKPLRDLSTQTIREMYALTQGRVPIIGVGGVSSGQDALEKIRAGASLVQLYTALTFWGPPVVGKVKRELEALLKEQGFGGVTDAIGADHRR

Cytochrome P450 2D6 = Cytochrome P450 2D6 (Homo sapiens, UniProt P10635); experiment: Inhibition of human CYP2D6 using bufuralol as substrate after 10 mins by LC-MS/MS analysis; format: ADME
Sequence of Cytochrome P450 2D6 (P10635 whole entry): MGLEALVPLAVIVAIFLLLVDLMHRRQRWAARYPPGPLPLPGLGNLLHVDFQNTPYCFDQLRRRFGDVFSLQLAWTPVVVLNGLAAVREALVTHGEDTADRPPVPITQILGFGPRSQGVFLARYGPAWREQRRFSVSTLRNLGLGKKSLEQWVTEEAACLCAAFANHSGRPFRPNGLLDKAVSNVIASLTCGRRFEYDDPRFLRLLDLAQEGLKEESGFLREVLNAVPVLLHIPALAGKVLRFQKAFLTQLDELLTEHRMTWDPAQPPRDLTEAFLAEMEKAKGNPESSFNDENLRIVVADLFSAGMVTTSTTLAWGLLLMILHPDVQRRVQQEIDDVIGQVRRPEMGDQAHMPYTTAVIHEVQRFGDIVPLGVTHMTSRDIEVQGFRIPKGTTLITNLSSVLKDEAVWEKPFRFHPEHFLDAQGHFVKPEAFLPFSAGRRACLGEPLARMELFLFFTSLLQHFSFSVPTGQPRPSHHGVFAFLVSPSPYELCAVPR

[7] = biological target: Voltage-gated inwardly rectifying potassium channel KCNH2 (Homo sapiens, UniProt Q12809); experiment: Inhibition of human ERG expressed in CHOK1 cells by whole cell voltage clamp assay; format: cell-based, CHO-K1
Sequence of Voltage-gated inwardly rectifying potassium channel KCNH2 (Q12809 whole entry): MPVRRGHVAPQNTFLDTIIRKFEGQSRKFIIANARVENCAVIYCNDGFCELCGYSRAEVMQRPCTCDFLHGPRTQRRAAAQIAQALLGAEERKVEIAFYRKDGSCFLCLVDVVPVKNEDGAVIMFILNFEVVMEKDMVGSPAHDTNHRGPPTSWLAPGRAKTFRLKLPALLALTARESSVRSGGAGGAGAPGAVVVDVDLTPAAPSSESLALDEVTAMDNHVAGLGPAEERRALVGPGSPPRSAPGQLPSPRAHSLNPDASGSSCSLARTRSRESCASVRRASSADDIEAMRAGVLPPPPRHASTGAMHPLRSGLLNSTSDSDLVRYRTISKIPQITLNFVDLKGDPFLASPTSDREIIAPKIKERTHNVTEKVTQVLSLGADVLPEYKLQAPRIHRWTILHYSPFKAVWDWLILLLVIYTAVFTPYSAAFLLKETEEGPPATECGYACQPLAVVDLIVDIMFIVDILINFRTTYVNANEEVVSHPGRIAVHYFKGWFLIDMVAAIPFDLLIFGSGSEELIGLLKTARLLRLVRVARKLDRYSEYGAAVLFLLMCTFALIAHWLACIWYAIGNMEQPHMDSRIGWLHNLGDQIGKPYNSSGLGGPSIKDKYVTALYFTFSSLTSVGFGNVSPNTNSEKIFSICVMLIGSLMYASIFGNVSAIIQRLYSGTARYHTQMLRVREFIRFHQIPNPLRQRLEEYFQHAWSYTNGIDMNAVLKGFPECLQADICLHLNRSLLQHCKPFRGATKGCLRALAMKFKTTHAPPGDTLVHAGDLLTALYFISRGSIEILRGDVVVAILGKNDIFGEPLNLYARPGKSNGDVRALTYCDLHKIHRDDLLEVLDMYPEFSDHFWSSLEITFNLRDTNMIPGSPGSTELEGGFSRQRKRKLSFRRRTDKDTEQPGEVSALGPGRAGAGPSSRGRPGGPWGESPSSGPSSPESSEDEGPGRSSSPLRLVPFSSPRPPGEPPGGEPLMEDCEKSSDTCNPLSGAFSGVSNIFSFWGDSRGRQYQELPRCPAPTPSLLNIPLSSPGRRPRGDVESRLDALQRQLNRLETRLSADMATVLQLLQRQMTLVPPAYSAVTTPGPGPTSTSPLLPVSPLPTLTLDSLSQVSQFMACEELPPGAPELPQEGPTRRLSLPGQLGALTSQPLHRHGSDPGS

[8] = Cytotoxicity against human RPTEC after 4 days by alamar blue assay; format: cell-based; conditions: RPTEC cells, read-out: LC50

IC50 [1] [nM] | IC50 (Plasmodium falciparum [2]) [nM] | IC50 (Plasmodium falciparum [3]) [nM] | inhibition (Plasmodium berghei) | inhibition (Plasmodium vivax) | CLhep predicted [4] [mL/min/kg] | CLhep predicted [5] [mL/min/kg] | IC50 [6] [nM] | IC50 (Cytochrome P450 2D6) [nM] | Structure (SMILES) | IC50 [7] [nM] | CC50 at 96 h [8] [nM]
56 | 33 | 74 | Active | Active | 10 | > 72 |  |  | Cc1ccc2nc(C)n(-c3ccc(C(=O)NC4CC4)s3)c2c1 |  | 
92 | 56 | 96 | Active | Active | 8 | 68 |  |  | Cc1nc2ccc(C(F)(F)F)cc2n1-c1ccc(C(=O)NC2CC2)s1 |  | 
609 | 143 | 290 | Active | Active | 6 | > 72 |  |  | Cc1cccc2nc(C)n(-c3ccc(C(=O)NC4CC4)s3)c12 |  | 
21 | 5 | 6 | Active | Active | < 4 | 19 |  |  | Cc1nc2c(Cl)cccc2n1-c1ccc(C(=O)NC2CC2)s1 |  | 
28 | 128 | 113 | Active | Active |  |  |  |  | Cc1nc2c(OCC(F)F)cccc2n1-c1ccc(C(=O)NC2CC2)s1 |  | 
19 | 12 | 12 | Active | Active | 8 | > 72 | 17200 |  | O=C(NC1CC1)c1ccc(-n2cnc3cc(C(F)(F)F)ccc32)s1 |  | 
111 | 93 | 113 | Active | Active | < 4 | > 72 |  |  | Cc1nc2ccc(F)cc2n1-c1ccc(C(=O)NC2CC2)s1 |  | 
39 | 10 | 22 | Active | Active | 10 | 66 |  |  | Cc1cccc2c1nc(C)n2-c1ccc(C(=O)NC2CC2)s1 |  | 
62 | 17 | 8 | Active | Active | 10 | > 72 | 14900 |  | O=C(NC1CC1)c1ccc(-n2cnc3c(F)cccc32)s1 |  | 
> 30000 | > 5000 | > 5000 |  |  |  |  |  |  | O=C(NC1CC1)c1ccc(-n2c(=O)[nH]c3ccccc32)s1 |  | 
22 | 7 | 9 | Active | Active | 7 | 43 |  | 100 | Cc1nc2cc(OC(F)(F)F)ccc2n1-c1ccc(C(=O)NC2CC2)s1 | < 2800 | 
35 | 8 | 18 | Active | Active | 7 | > 72 | 5600 |  | O=C(NC1CC1)c1ccc(-n2cnc3c(Cl)cc(F)cc32)s1 |  | 
21 | 4 | 7 | Active | Active | 5 | 26 |  |  | Cc1nc2c(Br)cccc2n1-c1ccc(C(=O)NC2CC2)s1 |  | 
34 | 8 | 6 | Active | Active | < 4 | 37 |  |  | Cc1nc2c(F)cccc2n1-c1ccc(C(=O)NC2CC2)s1 |  | 
28 | 20 | 28 | Active | Active | 4 | > 72 |  |  | Cc1nc2cc(C(F)(F)F)ccc2n1-c1ccc(C(=O)NC2CC2)s1 |  | 
95 | 36 | 60 | Active | Active | 11 | > 72 | 7300 |  | Cc1cc(F)c2c(c1)ncn2-c1ccc(C(=O)NC2CC2)s1 |  | 
> 30000 | > 40000 | > 40000 |  |  |  |  |  |  | CN(C)C(=O)c1ccc(-n2cnc3ccccc32)s1 |  | 
25 | 12 | 13 | Active | Active | 5 | 42 | > 30000 |  | Cc1nc2c(Cl)cc(F)cc2n1-c1ccc(C(=O)NC2CC2)s1 |  | 
17 | 4 | 4 | Active | Active | 10 | > 72 | 3100 |  | Cc1cc(F)c2ncn(-c3ccc(C(=O)NC4CC4)s3)c2c1 |  | 
> 30000 | > 40000 | > 30000 |  |  |  |  |  |  | NC(=O)c1ccc(-n2cnc3ccccc32)s1 |  | 
181 | 75 | 159 | Active | Active |  |  |  |  | Cc1nc2c(N(C)C)cccc2n1-c1ccc(C(=O)NC2CC2)s1 |  | 
 | > 20000 | 7300 |  |  |  |  | > 30000 |  | CCCCNC(=O)c1ccc(-n2cnc3ccccc32)s1 |  | 
32 | 10 | 17 | Active | Active | 12 | > 72 |  |  | Cc1cc(F)c2nc(C)n(-c3ccc(C(=O)NC4CC4)s3)c2c1 |  | 
49 | 78 | 102 | Active | Active |  |  |  |  | Cc1nc2cc(Cl)ccc2n1-c1ccc(C(=O)NC2CC2)s1 |  | 

Structure (SMILES) | IC50 [1] [nM] | IC50 (Plasmodium falciparum [2]) [nM] | IC50 (Plasmodium falciparum [3]) [nM] | inhibition (Plasmodium berghei) | inhibition (Plasmodium vivax) | CLhep predicted [4] [mL/min/kg] | CLhep predicted [5] [mL/min/kg] | IC50 [6] [nM] | IC50 (Cytochrome P450 2D6) [nM] | IC50 [7] [nM] | CC50 at 96 h [8] [nM]
O=C(NC1CCCC1)c1ccc(-n2cnc3ccccc32)s1 | 2510 | 4400 | 5500 |  |  |  |  |  |  |  | 
CCCc1nc2ccccc2n1-c1ccc(C(=O)NC2CC2)s1 | 180 | 390 | 630 |  |  |  |  | 15100 |  |  | > 62000
Cc1nc2ccc(OC(F)(F)F)cc2n1-c1ccc(C(=O)NC2CC2)s1 | 52 | 36 | 53 | Active | Active | 10 | 41 |  |  |  | 
CC(C)NC(=O)c1ccc(-n2cnc3ccccc32)s1 | 680 | 560 | 810 |  |  |  |  |  |  |  | > 62000
CCc1nc2ccccc2n1-c1ccc(C(=O)NC2CC2)s1 | 110 | 120 | 180 |  |  |  |  |  |  |  | > 62000
CCCNC(=O)c1ccc(-n2cnc3ccccc32)s1 | 700 | 470 | 1100 |  |  |  |  | > 30000 |  |  | > 62000
CN(C)c1nc2ccccc2n1-c1ccc(C(=O)NC2CC2)s1 | 5600 | > 1000 | > 1000 |  |  |  |  |  |  |  | > 62000
CNC(=O)c1ccc(-n2cnc3ccccc32)s1 | 1080 | 280 | 420 |  |  |  |  |  |  |  | > 62000
O=C(NC1CCC1)c1ccc(-n2cnc3ccccc32)s1 | 420 | 410 | 440 |  |  |  |  |  |  |  | > 62000
O=C(NC1CC1)c1ccc(-n2c(C(F)(F)F)nc3ccccc32)s1 | 570 | 830 | 1710 |  |  |  |  | > 30000 |  |  | > 62000
Cc1nc2ccccc2n1-c1ccc(C(=O)NC2CC2)s1 | 80 | 90 | 110 |  |  |  |  |  |  |  | > 62000
Cc1ccc2c(c1)nc(C)n2-c1ccc(C(=O)NC2CC2)s1 | 56 | 87 | 130 | Active | Active | 8 | > 72 |  |  |  | 
CCNC(=O)c1ccc(-n2cnc3ccccc32)s1 | 140 | 100 | 150 |  |  |  |  |  |  |  | > 62000
O=C(NC1CC1)c1ccc(-n2cnc3ccccc32)s1 | 60 | 80 | 90 |  |  |  |  |  |  |  | > 62000

— ChEMBL document CHEMBL2010768, “Optimization of Potent Inhibitors of P. falciparum Dihydroorotate Dehydrogenase for the Treatment of Malaria” (ACS Med Chem Lett, 2011)
